From ChEMBL document CHEMBL1124483 (J Med Chem, 1989)

Assay: Lethal dose of the compound, when administered intraperitoneally in mice
Type: toxicity, organism-based
Details: mouse, in vivo, ip
In short: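 Male Swiss Webster mice (15–20 g), five per dose level, at least four dose levels, given ip injection (0.10 mL/10 g) in normal saline or saline/phosphate-buffered saline, with EtOH up to 2.5% final for some; solvent-only control group.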

Structure (SMILES)	LD50 [µmol/kg]
OC1CCCCC1N1CCC(c2ccccc2)CC1 (racemic)	16
OC1CCCC1N1CCC(c2ccccc2)CC1 (stereo not given)	> 200
CO[C@H]1CCC[C@@H](N2CCC(c3ccccc3)CC2)[C@@H]1O	240
CC1(O)CCCC[C@H]1N1CCC(c2ccccc2)CC1 (stereo not given in full)	> 180
C[N+]1(C2CCCCC2O)CCC(c2ccccc2)CC1 (stereo not given)	> 180
CC(C)(C)[C@H]1CC[C@@H](O)[C@H](N2CCC(c3ccccc3)CC2)C1	5.7
OC1CCCCC1N1CCC(Cc2ccccc2)CC1 (stereo not given)	> 180
OC1CC2CCCCC2CC1N1CCC(c2ccccc2)CC1 (racemic)	2
O[C@H]1CCCC[C@@H]1N1CCC(c2ccccc2)CC1	> 190
OC1Cc2ccccc2CC1N1CCC(c2ccccc2)CC1 (stereo not given)	1.2
CC(=O)Nc1cccc2c1CC(N1CCC(c3ccccc3)CC1)C(O)C2 (stereo not given)	1.7
OC1CCCCC1N1CC=C(c2ccc(Cl)cc2)CC1 (stereo not given)	> 340
CCC(O)CN1CCC(c2ccccc2)CC1 (stereo not given)	300
COc1ccccc1N1CCN(C2CC3CCCCC3CC2O)CC1 (racemic; 68)	12
O[C@@H]1CCCC[C@H]1N1CCC(c2ccccc2)CC1 [VESAMICOL]	12
